Laboratory results as given in article PMC6159316 (Journal of Insect Science, 2018).
Like-named read-outs stand apart in the source and are kept apart here.

Columns and labels:
[1] = target: T1, CSP3 (Chilo suppressalis, UniProt V9PY40); format: binding; conditions: for activity at 30 µM: pH 7.4, read-out: CSP3 Intensity %; for IC50: read-out: CSP3 IC50, displacement of 1-NPN, ligand 2–30 µM; for Ki: read-out: CSP3 Ki, competitive binding with 1-NPN
T1 sequence (V9PY40 19-126): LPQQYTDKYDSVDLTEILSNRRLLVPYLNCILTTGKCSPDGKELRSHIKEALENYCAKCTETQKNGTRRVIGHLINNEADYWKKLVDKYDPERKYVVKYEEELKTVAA
Method in brief: (§1)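 Mature CSP cDNA in pET-30a(+), expressed in E. coli, purified, His-tag cleaved with enterokinase. […] Competition: 2 µM protein plus 2 µM 1-NPN in 50 mM Tris–HCl, titrated with 1 mM odorant stock to 2–30 µM final. Excitation 337 nm, emission 400–460 nm, three replicates.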

[2] = target: CSP2; format: binding, Chilo suppressalis; conditions: for IC50: read-out: CSP2 IC50, displacement of 1-NPN, ligand 2–30 µM; for Ki: read-out: CSP2 Ki, competitive binding with 1-NPN
[3] = target: T2, CSP1 (Chilo suppressalis, UniProt V9PY22); format: binding; conditions: for activity at 30 µM: pH 7.4, read-out: CSP1 Intensity %; for IC50: read-out: CSP1 IC50, displacement of 1-NPN, ligand 2–30 µM; for Ki: read-out: CSP1 Ki, competitive binding with 1-NPN
T2 sequence (V9PY22 18-122): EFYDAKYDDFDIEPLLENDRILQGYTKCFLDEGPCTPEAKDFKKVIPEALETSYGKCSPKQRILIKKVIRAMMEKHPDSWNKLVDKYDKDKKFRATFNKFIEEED
Method in brief: as §1

[4] = tested on: adult C. suppressalis; conditions: ref Wei et al. 2013, Khuhro et al. 2017a; cited from earlier work

## CCCCCCCCC=O [1-Nonaldehyde]
[1]
  activity at 30 µM: 75 ± 2.3%
[2]
  IC50: > 30 µM
[3]
  activity at 30 µM: 74.1%

## CC=CC=CCO [2,4 hexadienol]
[1]
  activity at 30 µM: 53.5 ± 1.87%
[2]
  IC50: 18.4 µM
  Ki: 15.8 µM
[3]
  activity at 30 µM: 85.8%

## CCCCCC(C)O (stereo not shown) [2-Heptanol]
[1]
  activity at 30 µM: 91.8 ± 1.7%
[2]
  IC50: 10.8 µM
  Ki: 9.25 µM
[2]; listed as 2-heptanol
  Ki: ≤ 10 µM
[3]
  activity at 30 µM: 48.9%

## CCCCCC(C)=O [2-Heptanone]
[1]
  activity at 30 µM: 82 ± 3.87%
[2]
  IC50: > 30 µM
[3]
  activity at 30 µM: 49.3 ± 1.89%

## CCCCCCCCCCCCCC(C)=O [2-Pentadecanone]
[1]
  activity at 30 µM: 67.6 ± 0.91%
[2]
  IC50: 23.6 µM
  Ki: 20.3 µM
[3]
  activity at 30 µM: 27.9 ± 2.11%

## CCCCCCCCCCCC(C)=O [2-Tridecanone]
[1]
  activity at 30 µM: 72.8 ± 2.06%
[2]
  IC50: 24.3 µM
  Ki: 20.9 µM
[3]
  activity at 30 µM: 24.8 ± 1.61%

## C[C@@H]1CC[C@H]2C(C)(C)[C@H]3C[C@@]12CC[C@@]3(C)O [(+)-Cedrol]
[1]
  activity at 30 µM: 45.2 ± 1.9%
[2]
  IC50: 10.7 µM
  Ki: 9.22 µM
[2]; listed as (+)-cedrol
  Ki: ≤ 10 µM
[3]
  activity at 30 µM: 47.2 ± 1.16%

## O=Cc1ccccc1 [Benzaldehyde]
[1]
  activity at 30 µM: 44.2 ± 3.53%
[2]
  IC50: 28.5 µM
  Ki: 24.5 µM
[3]
  activity at 30 µM: 34.2 ± 2.35%

## OCc1ccccc1 [Benzyl alcohol]
[1]
  activity at 30 µM: 84.1 ± 2.96%
[2]
  IC50: > 30 µM
[3]
  activity at 30 µM: 67.5 ± 2.24%

## CCC/C=C/C=O [E2-Hexenal]
[1]
  IC50: > 30 µM
[2]
  IC50: > 30 µM
[3]
  IC50: > 30 µM

## CCC/C=C/COC(C)=O [E2-Hexenyl acetate]
[1]
  IC50: > 30 µM
[2]
  IC50: > 30 µM
[3]
  IC50: > 30 µM

## CCC/C=C/CO [E2-hexenol]
[1]
  IC50: > 30 µM
[2]
  IC50: > 30 µM
[3]
  IC50: > 30 µM

## CC/C=C\CCO [E3-Hexenol]
[1]
  IC50: > 30 µM
[2]
  IC50: > 30 µM
[3]
  IC50: > 30 µM

## CCOC(=O)c1ccccc1 [Ethyl benzoates]
[1]
  IC50: > 30 µM
[2]
  IC50: > 30 µM
[3]
  IC50: > 30 µM

## CCCCCCO [Hexyl alcohol]
[1]
  activity at 30 µM: 67.7 ± 3.05%
[2]
  IC50: > 30 µM
[3]
  activity at 30 µM: 64 ± 4.34%

## CCCCCCCCCCCC(=O)O [Lauric acid]
[1]
  IC50: > 30 µM
[2]
  IC50: > 30 µM
[3]
  IC50: > 30 µM

## CCCCCCCCCCCC=O [Laurinaldehyde]
[1]
  IC50: > 30 µM
[2]
  IC50: 19.3 µM
  Ki: 16.6 µM
[3]
  IC50: 11.8 µM
  Ki: 9.16 µM
[3]; listed as laurinaldehyde
  Ki: ≤ 10 µM

## CCCCC/C=C\C/C=C\CCCCCCCC(=O)O [Linoleic acid]
[1]
  activity at 30 µM: 89.17 ± 0.88%
[2]
  IC50: 20.6 µM
  Ki: 17.7 µM
[3]
  activity at 30 µM: 55.6 ± 3.45%

## C=CC(C)=CCC=C(C)C [Ocimene]
[1]
  IC50: > 30 µM
[2]
  IC50: > 30 µM
[3]
  IC50: > 30 µM

## CCCCCCCC/C=C\CCCCCCCC(=O)O [Oleic acid]
[1]
  activity at 30 µM: 84.7 ± 2.37%
[2]
  IC50: > 30 µM
[3]
  activity at 30 µM: 58.9 ± 2.59%

## CCCCCCCCCCCCCCCC(=O)O [Palmitic acid]
[1]
  activity at 30 µM: > 100%
[2]
  IC50: > 30 µM
[3]
  activity at 30 µM: 78.2 ± 0.93%

## CCC/C=C\C=O [Z2-Hexenal]
[1]
  IC50: > 30 µM
[2]
  Ki: 28.6 µM
[3]
  IC50: 15.8 µM
  Ki: 12.2 µM

## CC/C=C\CCO [Z3-Hexenol]
[1]
  IC50: > 30 µM
[2]
  IC50: 20.7 µM
  Ki: 17.7 µM
[3]
  IC50: > 30 µM

## CC/C=C\CCOC(C)=O [Z3-Hexenyl acetate]
[1]
  IC50: > 30 µM
[2]
  IC50: > 30 µM
[3]
  IC50: > 30 µM

## CCCCCC/C=C\CCCCCCCC=O [Z9-Hexadecenal]
[1]
  IC50: 9.9 µM
  Ki: 8.86 µM
[2]
  IC50: 11.1 µM
  Ki: 9.55 µM
[3]
  IC50: 17.4 µM
  Ki: 13.5 µM

## CCCC/C=C\CCCCCCCCCC=O [Z11-Hexadecenal]
[1]
  IC50: 6.96 µM
  Ki: 6.23 µM
[2]
  IC50: 10.3 µM
  Ki: 8.89 µM
[3]
  IC50: 20.9 µM
  Ki: 16.2 µM

## CCCC/C=C\CCCCCCCCCCCC=O [Z13-Octadecenal]
[1]
  IC50: 25.1 µM
  Ki: 22.5 µM
[2]
  IC50: 20 µM
  Ki: 17.2 µM
[3]
  IC50: > 30 µM

## CC1=CC[C@H](C(C)C)C=C1 [α-Phellandrene]
[1]
  activity at 30 µM: 95.3 ± 1.58%
[2]
  IC50: > 30 µM
[3]
  activity at 30 µM: 73 ± 2.46%

## Farnesene
[1]; criteria for plant volatiles
  binding affinity class for CSP3 (plant volatiles): did not show high or moderate binding affinity
[1]
  IC50: > 30 µM
[4]
  electroantennographic (EAG) response: significant EAG response
[2]; criteria for plant volatiles
  binding affinity class for CSP2 (plant volatiles): did not show high or moderate binding affinity
[2]
  IC50: 24 µM
  Ki: 20.4 µM
[3]; criteria for plant volatiles
  binding affinity class for CSP1 (plant volatiles): did not show high or moderate binding affinity
[3]
  IC50: 27.6 µM
  Ki: 23.3 µM
